Reference: ChEMBL document CHEMBL4304816, “A Novel Biphenyl-based Chemotype of Retinoid X Receptor Ligands Enables Subtype and Heterodimer Preferences” (ACS Med Chem Lett, 2019)
Active and inactive are the calls of the source. The calls are words filed in the database; no cut-off is given here.

Tests used:
Format in all cases: cell-based
[1] = target: T1, Retinoic acid receptor RXR-alpha (Homo sapiens, UniProt P19793); assay: Agonist activity at Gal4-LBD fused RXRalpha (unknown origin) expressed in HEK293T cells after 14 to 16 hrs by dual-Glo luciferase assay
T1 sequence (P19793 whole entry): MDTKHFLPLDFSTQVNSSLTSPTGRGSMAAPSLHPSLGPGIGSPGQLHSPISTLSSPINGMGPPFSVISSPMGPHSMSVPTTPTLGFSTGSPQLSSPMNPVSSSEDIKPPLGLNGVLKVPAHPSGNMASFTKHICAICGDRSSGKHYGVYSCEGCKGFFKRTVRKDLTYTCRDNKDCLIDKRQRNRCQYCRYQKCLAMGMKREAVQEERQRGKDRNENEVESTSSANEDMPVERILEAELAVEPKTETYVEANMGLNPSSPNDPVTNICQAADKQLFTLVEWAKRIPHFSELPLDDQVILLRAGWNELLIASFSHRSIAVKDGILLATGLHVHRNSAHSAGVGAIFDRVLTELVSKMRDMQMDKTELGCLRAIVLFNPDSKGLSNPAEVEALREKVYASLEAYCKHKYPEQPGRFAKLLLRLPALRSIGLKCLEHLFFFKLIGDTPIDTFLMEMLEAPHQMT
How it was run: (§1)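 Gal4-hybrid RXRα/β/γ reporter gene assays in HEK293T cells. Fold activation is the maximal fold activation versus 0.1% DMSO.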

[2] = target: T2, Retinoic acid receptor RXR-beta (Homo sapiens) (UniProt P28702); assay: Agonist activity at Gal4-LBD fused RXRbeta (unknown origin) expressed in HEK293T cells at 30 uM after 14 to 16 hrs by dual-Glo luciferase assay
T2 sequence (whole entry): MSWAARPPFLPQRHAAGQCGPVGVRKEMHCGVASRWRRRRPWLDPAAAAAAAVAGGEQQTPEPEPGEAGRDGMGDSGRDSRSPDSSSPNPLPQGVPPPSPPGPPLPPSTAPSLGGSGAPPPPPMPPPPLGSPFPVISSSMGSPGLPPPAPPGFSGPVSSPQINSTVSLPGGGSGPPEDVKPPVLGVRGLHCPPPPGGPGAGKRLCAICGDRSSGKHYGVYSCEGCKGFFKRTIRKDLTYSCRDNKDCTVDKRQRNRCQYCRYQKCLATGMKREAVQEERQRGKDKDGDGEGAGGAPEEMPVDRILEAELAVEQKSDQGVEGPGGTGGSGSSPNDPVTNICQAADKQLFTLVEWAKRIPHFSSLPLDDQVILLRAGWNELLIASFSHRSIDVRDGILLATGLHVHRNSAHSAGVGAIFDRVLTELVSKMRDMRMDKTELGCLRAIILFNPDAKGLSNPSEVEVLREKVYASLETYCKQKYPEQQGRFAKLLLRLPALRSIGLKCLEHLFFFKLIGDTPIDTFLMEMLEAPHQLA

[3] = target: T3, Retinoic acid receptor RXR-alpha (Homo sapiens) (UniProt P19793); assay: Agonist activity at Gal4-LBD fused RXRalpha (unknown origin) expressed in HEK293T cells assessed as fold activation after 14 to 16 hrs by dual-Glo luciferase assay relative to untreated control; how it was run: as §1
T3 sequence (whole entry): T1 sequence (P19793 whole entry)

[4] = target: T4, Retinoic acid receptor RXR-gamma (Homo sapiens) (UniProt P48443); assay: Agonist activity at Gal4-LBD fused RXRgamma (unknown origin) expressed in HEK293T cells at 30 uM after 14 to 16 hrs by dual-Glo luciferase assay
T4 sequence (whole entry): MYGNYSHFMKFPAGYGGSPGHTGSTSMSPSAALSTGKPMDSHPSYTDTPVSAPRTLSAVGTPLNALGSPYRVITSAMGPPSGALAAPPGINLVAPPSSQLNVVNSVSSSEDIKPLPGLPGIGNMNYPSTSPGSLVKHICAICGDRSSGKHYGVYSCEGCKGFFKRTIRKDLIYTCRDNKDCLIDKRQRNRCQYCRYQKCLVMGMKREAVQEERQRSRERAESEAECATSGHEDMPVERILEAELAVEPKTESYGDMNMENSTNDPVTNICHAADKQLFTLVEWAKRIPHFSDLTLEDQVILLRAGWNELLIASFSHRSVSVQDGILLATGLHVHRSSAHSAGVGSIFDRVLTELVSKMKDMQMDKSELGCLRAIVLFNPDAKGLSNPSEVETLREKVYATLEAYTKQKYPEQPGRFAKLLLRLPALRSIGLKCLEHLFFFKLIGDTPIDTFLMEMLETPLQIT

[5] = target: T5, Retinoic acid receptor RXR-beta (Homo sapiens, UniProt P28702); assay: Agonist activity at Gal4-LBD fused RXRbeta (unknown origin) expressed in HEK293T cells after 14 to 16 hrs by dual-Glo luciferase assay; how it was run: as §1
T5 sequence (P28702 whole entry): T2 sequence (whole entry)

[6] = target: T2, Retinoic acid receptor RXR-beta (Homo sapiens); assay: Agonist activity at Gal4-LBD fused RXRbeta (unknown origin) expressed in HEK293T cells assessed as fold activation after 14 to 16 hrs by dual-Glo luciferase assay relative to untreated control; how it was run: as §1
[7] = target: T4, Retinoic acid receptor RXR-gamma (Homo sapiens); assay: Agonist activity at Gal4-LBD fused RXRgamma (unknown origin) expressed in HEK293T cells at 10 uM after 14 to 16 hrs by dual-Glo luciferase assay
[8] = target: T2, Retinoic acid receptor RXR-beta (Homo sapiens); assay: Agonist activity at Gal4-LBD fused RXRbeta (unknown origin) expressed in HEK293T cells at 10 uM after 14 to 16 hrs by dual-Glo luciferase assay
[9] = target: T3, Retinoic acid receptor RXR-alpha (Homo sapiens); assay: Agonist activity at Gal4-LBD fused RXRalpha (unknown origin) expressed in HEK293T cells at 10 uM after 14 to 16 hrs by dual-Glo luciferase assay
[10] = target: T6, Retinoic acid receptor RXR-gamma (Homo sapiens, UniProt P48443); assay: Agonist activity at Gal4-LBD fused RXRgamma (unknown origin) expressed in HEK293T cells after 14 to 16 hrs by dual-Glo luciferase assay; how it was run: as §1
T6 sequence (P48443 whole entry): T4 sequence (whole entry)

[11] = target: T4, Retinoic acid receptor RXR-gamma (Homo sapiens); assay: Agonist activity at Gal4-LBD fused RXRgamma (unknown origin) expressed in HEK293T cells assessed as fold activation after 14 to 16 hrs by dual-Glo luciferase assay relative to untreated control; how it was run: as §1
[12] = target: T4, Retinoic acid receptor RXR-gamma (Homo sapiens); assay: Agonist activity at Gal4-LBD fused RXRgamma (unknown origin) expressed in HEK293T cells at 20 uM after 14 to 16 hrs by dual-Glo luciferase assay
[13] = target: T3, Retinoic acid receptor RXR-alpha (Homo sapiens); assay: Agonist activity at Gal4-LBD fused RXRalpha (unknown origin) expressed in HEK293T cells at 30 uM after 14 to 16 hrs by dual-Glo luciferase assay

Row | SMILES | EC50 [1] | Activity [2] | fold change (FC) [3] | Activity [4] | EC50 [5] | fold change (FC) [6] | further results
1 | COc1cc(OC)cc(-c2ccc(C(=O)O)cc2)c1 | 25.4 µM | inactive | 4.8 | inactive |  |  | 
2 | CCOc1cccc(-c2ccc(C(=O)O)cc2)c1 | 22.5 µM |  | 11 | inactive | 30 µM | 11 | 
3 | Cc1cc(-c2cc(C(C)(C)C)cc(C(C)(C)C)c2)ccc1CC(=O)O | 3.5 µM |  | 3.5 |  | 7 µM | 28 | Activity [7]: inactive
4 | Cc1cc(C(=O)O)ccc1-c1cc(C(C)(C)C)cc(C(C)(C)C)c1 |  |  |  |  |  |  | Activity [8]: inactive; Activity [9]: inactive; Activity [7]: inactive
5 | CC(C)(C)c1cc(-c2ccc(CCC(=O)O)cc2)cc(C(C)(C)C)c1 | 1.5 µM |  | 21 |  | 2.1 µM | 94 | EC50 [10]: 5 µM; fold change (FC) [11]: 17
6 | CC(C)(C)c1cccc(-c2ccc(C(=O)O)cc2)c1 | 18 µM |  | 19 |  | 12.8 µM | 35 | Activity [12]: inactive
7 | Cc1cccc(-c2ccc(C(=O)O)cc2)c1 |  | inactive |  | inactive |  |  | Activity [13]: inactive
8 | CCc1cc(CC)cc(-c2ccc(C(=O)O)cc2)c1 | 3.4 µM |  | 11 |  | 6.7 µM | 33 | Activity [12]: inactive
9 | O=C(O)c1ccc(-c2ccccc2)cc1 |  | inactive |  | inactive |  |  | Activity [13]: inactive
